Assay results taken from ChEMBL document CHEMBL3232915, “Discovery, optimization, and characterization of novel D2 dopamine receptor selective antagonists” (J Med Chem, 2014).
One block for each compound: values may come before it.

How the values were obtained:
D(2) dopamine receptor [1] = biological target: T1, D(2) dopamine receptor (Homo sapiens, UniProt P14416); assay: Antagonist activity at D2 receptor (unknown origin) expressed in Flp-In TREx 293 cells coexpressing chimeric Gqi5 protein assessed as calcium accumulation by Fluo-8AM dye based fluorescence analysis; format: functional, cell-based
T1 sequence (P14416 whole entry): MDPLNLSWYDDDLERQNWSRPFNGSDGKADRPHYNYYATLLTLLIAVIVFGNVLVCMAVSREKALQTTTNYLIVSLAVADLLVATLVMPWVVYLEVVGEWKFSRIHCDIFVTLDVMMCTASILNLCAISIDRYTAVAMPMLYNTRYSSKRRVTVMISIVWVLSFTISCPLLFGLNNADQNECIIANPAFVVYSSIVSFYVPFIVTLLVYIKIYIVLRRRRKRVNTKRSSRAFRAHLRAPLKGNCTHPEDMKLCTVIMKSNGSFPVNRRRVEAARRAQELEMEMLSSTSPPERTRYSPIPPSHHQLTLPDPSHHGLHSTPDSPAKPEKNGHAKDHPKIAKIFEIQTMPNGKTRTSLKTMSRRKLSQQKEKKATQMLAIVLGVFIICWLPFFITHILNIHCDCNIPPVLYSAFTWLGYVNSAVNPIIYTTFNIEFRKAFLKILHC

Plasma [2] = assay: Stability of the compound in human plasma assessed as compound remaining after 2 hrs; format: ADME, cell-free
Caco-2 [3] = assay: Apparent permeability from apical to basolateral side in human Caco2 cells; format: ADME, cell-based
Caco-2 [4] = assay: Apparent permeability from basolateral to apical side in human Caco2 cells; format: ADME, cell-based
Brain = assay: Cmax in C57BL/6 mouse brain at 30 mg/kg, ip administered as single dose measured within 15 mins after drug challenge; format: ADME, organism-based; parameters: dose 30 mg/kg, route intraperitoneal; settings: in vivo, 0.25 h
In short: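 Male C57BL/6 mice (N = 3) got a single 30 mg/kg ip dose in 10% NMP + 20% PEG 400 + 70% of 25% HP-β-CD in water. Plasma and brain concentration–time profiles were measured.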

Liver = assay: Intrinsic half-life in mouse liver microsomes; format: ADME
D(3) dopamine receptor [5] = biological target: T2, D(3) dopamine receptor (Homo sapiens, UniProt P35462); assay: Displacement of [3H]methylspiperone from human D3 receptor expressed in HEK293 cell membrane after 90 mins by scintillation counting analysis; format: cell membranes
T2 sequence (P35462 whole entry): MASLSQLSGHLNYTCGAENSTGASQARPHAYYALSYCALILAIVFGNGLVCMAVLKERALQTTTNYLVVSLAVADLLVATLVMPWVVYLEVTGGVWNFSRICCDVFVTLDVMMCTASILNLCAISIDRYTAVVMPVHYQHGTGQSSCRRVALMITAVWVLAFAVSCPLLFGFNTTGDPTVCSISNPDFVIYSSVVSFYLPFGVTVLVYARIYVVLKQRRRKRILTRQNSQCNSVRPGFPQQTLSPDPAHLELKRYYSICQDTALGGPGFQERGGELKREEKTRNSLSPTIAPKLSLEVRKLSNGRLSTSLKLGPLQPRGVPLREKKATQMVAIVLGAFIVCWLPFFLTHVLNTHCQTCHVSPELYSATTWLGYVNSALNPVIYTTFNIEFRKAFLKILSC

[6] = Aqueous kinetic solubility of the compound in PBS buffer; format: physicochemical
Plasma [7] = assay: Stability of the compound in mouse plasma assessed as compound remaining after 2 hrs; format: ADME, cell-free
D(2) dopamine receptor [8] = biological target: T1, D(2) dopamine receptor; assay: Antagonist activity at ProLink-tagged D2 receptor (unknown origin) expressed in CHO cells assessed as inhibition of dopamine-stimulated beta-arrestin binding treated for 90 mins prior to dopamine challenge by PathHunter DiscoveRx assay; format: cell-based
D(3) dopamine receptor [9] = biological target: T2, D(3) dopamine receptor; assay: Antagonist activity at ProLink-tagged D3 receptor (unknown origin) expressed in CHO cells assessed as inhibition of dopamine-stimulated beta-arrestin binding treated for 90 mins prior to dopamine challenge by PathHunter DiscoveRx assay; format: cell-based
D(2) dopamine receptor [10] = biological target: T1, D(2) dopamine receptor; assay: Displacement of [3H]methylspiperone from human D2L receptor expressed in HEK cell membrane after 90 mins by scintillation counting analysis; format: cell membranes, HEK293
CHO = assay: Ratio of AC50 for ProLink-tagged D3 receptor (unknown origin) expressed in CHO cells to AC50 for ProLink-tagged D2 receptor (unknown origin) expressed in CHO cells by beta-arrestin assay; format: cell-based; settings: Homo sapiens
HEK293 = assay: Ratio of Ki for human D3 receptor expressed in HEK293 cell membrane to Ki for human D2L receptor expressed in HEK cell membrane; format: cell-based
In short: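 Competition binding with [3H]methylspiperone on membranes from stable HEK cells. […] Incubation 90 min at room temperature in EBSS with sodium metabisulfite, nonspecific binding with 4 µM (+)-butaclamol, then GF/C filtration and scintillation counting. Ki from IC50 via Cheng–Prusoff.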

SMILES: CCN1C(=O)c2ccccc2[S+]([O-])c2ccc(C(=O)Nc3ccc(OC)cc3)cc21 (racemic)
- AC50 (D(2) dopamine receptor [1]): 141 nM

SMILES: COc1ccc(CNC(=O)c2ccc3c(c2)N(Cc2ccccc2)C(=O)c2ccccc2[S+]3[O-])cc1 (racemic)
- AC50 (D(2) dopamine receptor [1]): 8870 nM

SMILES: CCN1C(=O)c2ccccc2S(=O)(=O)c2ccc(C(=O)NCc3ccc(OC)cc3)cc21
- AC50 (D(2) dopamine receptor [1]): > 77000 nM

SMILES: CN1C(=O)c2ccccc2[S@+]([O-])c2ccc(C(=O)NCCc3cccs3)cc21
- Stability (Plasma [2]): 98.4%
- Papp (Caco-2 [3]): 18.8 ×10⁻⁶ cm/s
- Papp (Caco-2 [4]): 23.8 ×10⁻⁶ cm/s
- Cmax (Brain): 4.19 µmol/kg
- t1/2 (Liver): 24.7 min
- Ki (D(3) dopamine receptor [5]): 4100 nM
- Kinetic_solubility [6]: 113.3 µM
- Stability (Plasma [7]): 95.2%

SMILES: CCN1C(=O)c2ccccc2Sc2ccc(C(=O)NCc3ccc(OC)cc3)cc21
- AC50 (D(2) dopamine receptor [1]): 705 nM

SMILES: CCN1C(=O)c2ccccc2[S+]([O-])c2ccc(NC(=O)Cc3ccc(OC)cc3)cc21 (racemic)
- AC50 (D(2) dopamine receptor [1]): 705 nM

SMILES: CCN1C(=O)c2ccccc2[S@+]([O-])c2ccc(C(=O)N[C@H](C)c3ccc4ccccc4c3)cc21
- AC50 (D(2) dopamine receptor [1]): 353 nM
- AC50 (D(2) dopamine receptor [8]): 2890 nM
- AC50 (D(3) dopamine receptor [9]): 32400 nM
- Ki (D(2) dopamine receptor [10]): 290 nM
- Ki (D(3) dopamine receptor [5]): 3400 nM
- Ratio (CHO): 11.2
- Ratio Ki (HEK293): 11.7

SMILES: CCN1C(=O)c2ccccc2[S@+]([O-])c2ccc(C(=O)N[C@H](C)c3ccc(Br)cc3)cc21
- AC50 (D(2) dopamine receptor [1]): 223 nM
- AC50 (D(2) dopamine receptor [8]): 1290 nM
- AC50 (D(3) dopamine receptor [9]): 9130 nM
- Ki (D(2) dopamine receptor [10]): 530 nM
- Ki (D(3) dopamine receptor [5]): 880 nM
- Ratio (CHO): 7.1
- Ratio Ki (HEK293): 1.7

SMILES: CN1C(=O)c2ccccc2[S@@+]([O-])c2ccc(C(=O)NCCc3cccs3)cc21
- AC50 (D(2) dopamine receptor [1]): > 77000 nM
- AC50 (D(2) dopamine receptor [8]): > 77000 nM
- AC50 (D(3) dopamine receptor [9]): > 77000 nM
- Ki (D(2) dopamine receptor [10]): > 50000 nM
- Ki (D(3) dopamine receptor [5]): > 50000 nM

SMILES: CCN1C(=O)c2ccccc2[S+]([O-])c2ccc(C(=O)NC(C)c3ccccc3)cc21 (racemic)
- AC50 (D(2) dopamine receptor [1]): 560 nM

SMILES: COc1ccc(CNC(=O)c2ccc3c(c2)NC(=O)c2ccccc2[S+]3[O-])cc1 (racemic)
- AC50 (D(2) dopamine receptor [1]): 887 nM

SMILES: CCN1C(=O)c2ccccc2[S+]([O-])c2ccc(C(=O)OCc3ccc(OC)cc3)cc21 (racemic)
- AC50 (D(2) dopamine receptor [1]): > 77000 nM

Now from value to compound, other results behind:

- AC50 (D(2) dopamine receptor [1]): 353 nM
SMILES: COc1ccc(NC(=O)c2ccc3c(c2)N(C)C(=O)c2ccccc2[S+]3[O-])cc1 (racemic)

- AC50 (D(2) dopamine receptor [1]): 56 nM
- AC50 (D(2) dopamine receptor [8]): 576 nM
- AC50 (D(3) dopamine receptor [9]): 3240 nM
- Ki (D(2) dopamine receptor [10]): 90 nM
- Ki (D(3) dopamine receptor [5]): 230 nM
SMILES: CCN1C(=O)c2ccccc2[S@+]([O-])c2ccc(C(=O)NCc3ccc(F)cc3)cc21
- Ratio (CHO): 5.6
- Ratio Ki (HEK293): 2.6

- AC50 (D(2) dopamine receptor [1]): 509 nM
SMILES: CCN1C(=O)c2ccccc2[S+]([O-])c2ccc(C(=O)NCc3ccc(Cl)cc3)cc21 (racemic)

- AC50 (D(2) dopamine receptor [1]): 560 nM
SMILES: CN(C)CCCNC(=O)c1ccc2c(c1)N(C)C(=O)c1ccccc1[S+]2[O-] (racemic)

- AC50 (D(2) dopamine receptor [1]): 89 nM
SMILES: CN1C(=O)c2ccccc2[S+]([O-])c2ccc(C(=O)NCCN3CCCC3)cc21 (racemic)

- AC50 (D(2) dopamine receptor [1]): 353 nM
SMILES: CCN1C(=O)c2ccccc2[S+]([O-])c2ccc(C(=O)NCc3ccc4c(c3)OCO4)cc21 (racemic)

- AC50 (D(2) dopamine receptor [1]): 705 nM
SMILES: CCCN1C(=O)c2ccccc2[S+]([O-])c2ccc(C(=O)NCc3ccc(OC)cc3)cc21 (racemic)

- AC50 (D(2) dopamine receptor [1]): 112 nM
SMILES: CN1C(=O)c2ccccc2[S+]([O-])c2ccc(C(=O)NCCN3CCCCC3)cc21 (racemic)

- AC50 (D(2) dopamine receptor [1]): 223 nM
SMILES: CCN1C(=O)c2ccccc2[S+]([O-])c2ccc(C(=O)NCc3ccc(SC)cc3)cc21 (racemic)

- AC50 (D(2) dopamine receptor [1]): 141 nM
SMILES: CN1C(=O)c2ccccc2[S+]([O-])c2ccc(C(=O)NCc3ccc(Cl)cc3)cc21 (racemic)

- AC50 (D(2) dopamine receptor [1]): 89 nM
- AC50 (D(2) dopamine receptor [8]): 1020 nM
- AC50 (D(3) dopamine receptor [9]): 4570 nM
- Ki (D(2) dopamine receptor [10]): 240 nM
- Ki (D(3) dopamine receptor [5]): 370 nM
SMILES: CN1C(=O)c2ccccc2[S@+]([O-])c2ccc(C(=O)NCc3ccc(Br)cc3)cc21
- Ratio (CHO): 4.5
- Ratio Ki (HEK293): 1.5

- AC50 (D(2) dopamine receptor [1]): 281 nM
SMILES: CN1C(=O)c2ccccc2[S+]([O-])c2ccc(C(=O)NCc3cccc(Cl)c3)cc21 (racemic)

- AC50 (D(2) dopamine receptor [1]): 1580 nM
SMILES: CN1C(=O)c2ccccc2[S+]([O-])c2ccc(C(=O)Nc3ccccc3)cc21 (racemic)

- AC50 (D(2) dopamine receptor [1]): 70 nM
- AC50 (D(2) dopamine receptor [8]): 363 nM
- AC50 (D(3) dopamine receptor [9]): 4570 nM
- Ki (D(2) dopamine receptor [10]): 210 nM
- Ki (D(3) dopamine receptor [5]): 350 nM
SMILES: CN1C(=O)c2ccccc2[S@+]([O-])c2ccc(C(=O)NCCN3CCCC3)cc21
- Ratio (CHO): 12.6
- Ratio Ki (HEK293): 1.7
